System: U2OS
Assay: Multiplex assay against U2OS
Type: toxicity, cell-based
Conditions: human
Method in brief: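 Compound was added to live cells that had been stained at seeding with Hoechst33342, BioTracker Green Microtubule Cytoskeleton Dye, MitoTracker Red and Annexin V Alexa Fluor 680, and imaging followed on a CQ1 microscope at 37°C and 5% CO2. CellPathfinder machine-learning gating divided cells into Hoechst high-intensity objects or normal cells, normal cells into healthy, pyknosed or fragmented nuclei, and pyknosed cells into mitotic or apoptotic. Tubulin, mitochondrial-mass and membrane-permeability phenotypes are per cents of healthy-nucleus cells.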

[1] = 12 h, 1 µM, compound concentration 1 uM, replicate 1
[2] = 12 h, 1 µM, compound concentration 1 uM, replicate 2
[3] = 12 h, 10 µM, compound concentration 10 uM, replicate 1
[4] = 12 h, 10 µM, compound concentration 10 uM, replicate 2
[5] = 24 h, 1 µM, compound concentration 1 uM, replicate 1
[6] = 24 h, 1 µM, compound concentration 1 uM, replicate 2
[7] = 24 h, 10 µM, compound concentration 10 uM, replicate 1
[8] = 24 h, 10 µM, compound concentration 10 uM, replicate 2

C=CC(=O)Nc1cccc(Oc2nc(Nc3ccc(N4CCN(C)CC4)cc3OC)ncc2Cl)c1
Population Apoptotic (%) [1]: 67% | Population Fragmented Nuclei (%) [1]: 27% | Population Healthy Nuclei (%) [1]: 36% | Population Hoechst High Intensity Objects (%) [1]: 8% | Population Membrane Permeable-Phenotype (%) [1]: 17% | Population Mitochondria Different-Phenotype (%) [1]: 74% | Population Mitotic Cells (%) [1]: 32% | Population Normal (%) [1]: 92% | Population Pyknosed Nuclei (%) [1]: 36% | Population Tubulin-Different-Phenotype (%) [1]: 96% | Total Cell Count [1]: 140 | Population Apoptotic (%) [2]: 73% | Population Fragmented Nuclei (%) [2]: 32% | Population Healthy Nuclei (%) [2]: 26% | Population Hoechst High Intensity Objects (%) [2]: 13% | Population Membrane Permeable-Phenotype (%) [2]: 19% | Population Mitochondria Different-Phenotype (%) [2]: 80% | Population Mitotic Cells (%) [2]: 26% | Population Normal (%) [2]: 86% | Population Pyknosed Nuclei (%) [2]: 41% | Population Tubulin-Different-Phenotype (%) [2]: 100% | Total Cell Count [2]: 107 | Population Apoptotic (%) [3]: 58% | Population Fragmented Nuclei (%) [3]: 5% | Population Healthy Nuclei (%) [3]: 82% | Population Hoechst High Intensity Objects (%) [3]: 1% | Population Membrane Permeable-Phenotype (%) [3]: 35% | Population Mitochondria Different-Phenotype (%) [3]: 7% | Population Mitotic Cells (%) [3]: 41% | Population Normal (%) [3]: 98% | Population Pyknosed Nuclei (%) [3]: 12% | Population Tubulin-Different-Phenotype (%) [3]: 21% | Total Cell Count [3]: 152 | Population Apoptotic (%) [4]: 25% | Population Fragmented Nuclei (%) [4]: 16% | Population Healthy Nuclei (%) [4]: 79% | Population Hoechst High Intensity Objects (%) [4]: 13% | Population Membrane Permeable-Phenotype (%) [4]: 43% | Population Mitochondria Different-Phenotype (%) [4]: 16% | Population Mitotic Cells (%) [4]: 75% | Population Normal (%) [4]: 86% | Population Pyknosed Nuclei (%) [4]: 4% | Population Tubulin-Different-Phenotype (%) [4]: 22% | Total Cell Count [4]: 113 | Population Apoptotic (%) [5]: 91% | Population Fragmented Nuclei (%) [5]: 21% | Population Hoechst High Intensity Objects (%) [5]: 12% | Population Membrane Permeable-Phenotype (%) [5]: 70% | Population Mitochondria Different-Phenotype (%) [5]: 100% | Population Mitotic Cells (%) [5]: 8% | Population Normal (%) [5]: 87% | Population Pyknosed Nuclei (%) [5]: 61% | Total Cell Count [5]: 160 | Population Apoptotic (%) [6]: 92% | Population Fragmented Nuclei (%) [6]: 35% | Population Healthy Nuclei (%) [6]: 17% | Population Hoechst High Intensity Objects (%) [6]: 14% | Population Membrane Permeable-Phenotype (%) [6]: 93% | Population Mitochondria Different-Phenotype (%) [6]: 93% | Population Mitotic Cells (%) [6]: 7% | Population Normal (%) [6]: 85% | Population Pyknosed Nuclei (%) [6]: 47% | Population Tubulin-Different-Phenotype (%) [6]: 100% | Total Cell Count [6]: 131 | Population Apoptotic (%) [7]: 62% | Population Fragmented Nuclei (%) [7]: 5% | Population Healthy Nuclei (%) [7]: 89% | Population Hoechst High Intensity Objects (%) [7]: 3% | Population Membrane Permeable-Phenotype (%) [7]: 29% | Population Mitochondria Different-Phenotype (%) [7]: 9% | Population Mitotic Cells (%) [7]: 37% | Population Normal (%) [7]: 96% | Population Pyknosed Nuclei (%) [7]: 5% | Population Tubulin-Different-Phenotype (%) [7]: 18% | Total Cell Count [7]: 182 | Population Apoptotic (%) [8]: 66% | Population Fragmented Nuclei (%) [8]: 10% | Population Healthy Nuclei (%) [8]: 84% | Population Hoechst High Intensity Objects (%) [8]: 16% | Population Membrane Permeable-Phenotype (%) [8]: 27% | Population Mitochondria Different-Phenotype (%) [8]: 17% | Population Mitotic Cells (%) [8]: 33% | Population Normal (%) [8]: 83% | Population Tubulin-Different-Phenotype (%) [8]: 17% | Total Cell Count [8]: 120

CC(C)CC(=O)Nc1[nH]nc2c1CN(C(=O)C1CCN(C)CC1)C2(C)C [PHA-793887]
Population Apoptotic (%) [1]: 25% | Population Fragmented Nuclei (%) [1]: 3% | Population Healthy Nuclei (%) [1]: 92% | Population Hoechst High Intensity Objects (%) [1]: 1% | Population Membrane Permeable-Phenotype (%) [1]: 8% | Population Mitochondria Different-Phenotype (%) [1]: 30% | Population Mitotic Cells (%) [1]: 75% | Population Normal (%) [1]: 98% | Population Tubulin-Different-Phenotype (%) [1]: 30% | Total Cell Count [1]: 161 | Population Apoptotic (%) [2]: 20% | Population Fragmented Nuclei (%) [2]: 8% | Population Healthy Nuclei (%) [2]: 87% | Population Hoechst High Intensity Objects (%) [2]: 11% | Population Membrane Permeable-Phenotype (%) [2]: 9% | Population Mitochondria Different-Phenotype (%) [2]: 39% | Population Mitotic Cells (%) [2]: 80% | Population Normal (%) [2]: 88% | Population Pyknosed Nuclei (%) [2]: 4% | Population Tubulin-Different-Phenotype (%) [2]: 35% | Total Cell Count [2]: 87 | Population Apoptotic (%) [3]: 72% | Population Fragmented Nuclei (%) [3]: 17% | Population Healthy Nuclei (%) [3]: 68% | Population Hoechst High Intensity Objects (%) [3]: 3% | Population Membrane Permeable-Phenotype (%) [3]: 12% | Population Mitochondria Different-Phenotype (%) [3]: 29% | Population Mitotic Cells (%) [3]: 28% | Population Normal (%) [3]: 96% | Population Pyknosed Nuclei (%) [3]: 13% | Population Tubulin-Different-Phenotype (%) [3]: 32% | Total Cell Count [3]: 188 | Population Apoptotic (%) [4]: 50% | Population Fragmented Nuclei (%) [4]: 11% | Population Healthy Nuclei (%) [4]: 78% | Population Hoechst High Intensity Objects (%) [4]: 14% | Population Membrane Permeable-Phenotype (%) [4]: 21% | Population Mitochondria Different-Phenotype (%) [4]: 34% | Population Mitotic Cells (%) [4]: 50% | Population Normal (%) [4]: 85% | Population Pyknosed Nuclei (%) [4]: 10% | Population Tubulin-Different-Phenotype (%) [4]: 26% | Total Cell Count [4]: 136 | Population Apoptotic (%) [5]: 22% | Population Fragmented Nuclei (%) [5]: 5% | Population Healthy Nuclei (%) [5]: 91% | Population Hoechst High Intensity Objects (%) [5]: 1% | Population Membrane Permeable-Phenotype (%) [5]: 3% | Population Mitochondria Different-Phenotype (%) [5]: 24% | Population Mitotic Cells (%) [5]: 77% | Population Normal (%) [5]: 98% | Population Pyknosed Nuclei (%) [5]: 3% | Population Tubulin-Different-Phenotype (%) [5]: 29% | Total Cell Count [5]: 148 | Population Apoptotic (%) [6]: 50% | Population Fragmented Nuclei (%) [6]: 9% | Population Healthy Nuclei (%) [6]: 85% | Population Hoechst High Intensity Objects (%) [6]: 2% | Population Membrane Permeable-Phenotype (%) [6]: 9% | Population Mitochondria Different-Phenotype (%) [6]: 43% | Population Mitotic Cells (%) [6]: 50% | Population Normal (%) [6]: 97% | Population Pyknosed Nuclei (%) [6]: 4% | Population Tubulin-Different-Phenotype (%) [6]: 34% | Total Cell Count [6]: 82 | Population Apoptotic (%) [7]: 72% | Population Fragmented Nuclei (%) [7]: 9% | Population Healthy Nuclei (%) [7]: 73% | Population Hoechst High Intensity Objects (%) [7]: 4% | Population Membrane Permeable-Phenotype (%) [7]: 24% | Population Mitochondria Different-Phenotype (%) [7]: 45% | Population Mitotic Cells (%) [7]: 27% | Population Normal (%) [7]: 95% | Population Pyknosed Nuclei (%) [7]: 17% | Population Tubulin-Different-Phenotype (%) [7]: 33% | Total Cell Count [7]: 287 | Population Apoptotic (%) [8]: 55% | Population Fragmented Nuclei (%) [8]: 19% | Population Healthy Nuclei (%) [8]: 69% | Population Hoechst High Intensity Objects (%) [8]: 16% | Population Membrane Permeable-Phenotype (%) [8]: 21% | Population Mitochondria Different-Phenotype (%) [8]: 36% | Population Mitotic Cells (%) [8]: 44% | Population Normal (%) [8]: 83% | Population Pyknosed Nuclei (%) [8]: 10% | Population Tubulin-Different-Phenotype (%) [8]: 29% | Total Cell Count [8]: 172

From ChEMBL document CHEMBL4689842, “EUbOPEN Chemogenomics Library wave 1” (2021)
